According to ChEMBL document CHEMBL1949512, “RO4383596, an orally active KDR, FGFR, and PDGFR inhibitor: synthesis and biological evaluation” (Bioorg Med Chem, 2005):

What was measured:
[1] = target: Vascular endothelial growth factor receptor 2 (Homo sapiens, UniProt P35968); test: Inhibition of human recombinant EE-tagged intracellular domain of KDR using biotin-EEEEYFELVAKKKK as substrate by HTRF assay
[2] = target: Fibroblast growth factor receptor (Homo sapiens, UniProt P22607+P11362+P22455+P21802); test: Inhibition of human recombinant GST-tagged intracellular domain of FGFR using biotin-EEEEYFELV as substrate by HTRF assay
[3] = target: Platelet-derived growth factor receptor (Homo sapiens, UniProt P09619+P16234); test: Inhibition of human recombinant His-tagged intracellular domain of PDGFR using biotin-EEEEYFELV as substrate by HTRF assay
[4] = target: Tyrosine-protein kinase Fyn (Homo sapiens, UniProt P06241); test: Inhibition of Fyn by IMAP assay
How it was run: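 IMAP fluorescence-polarisation assay: kinase activity read as phosphorylated fluorescent peptide substrate binding preferentially to immobilised metal beads. Reactions run with ATP at three times the Km.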

[5] = target: Mitogen-activated protein kinase 1 (Homo sapiens, UniProt P28482); test: Inhibition of ERK2 by IMAP assay
How it was run: (§1)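 IMAP fluorescence-polarization assay, in which phosphorylated fluorescent peptide substrates bind immobilized metal beads. Reactions ran at ATP three times Km.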

[6] = target: T1, Serine/threonine-protein kinase Sgk1 (Homo sapiens, UniProt O00141); test: Inhibition of SGK
T1 sequence (O00141 whole entry): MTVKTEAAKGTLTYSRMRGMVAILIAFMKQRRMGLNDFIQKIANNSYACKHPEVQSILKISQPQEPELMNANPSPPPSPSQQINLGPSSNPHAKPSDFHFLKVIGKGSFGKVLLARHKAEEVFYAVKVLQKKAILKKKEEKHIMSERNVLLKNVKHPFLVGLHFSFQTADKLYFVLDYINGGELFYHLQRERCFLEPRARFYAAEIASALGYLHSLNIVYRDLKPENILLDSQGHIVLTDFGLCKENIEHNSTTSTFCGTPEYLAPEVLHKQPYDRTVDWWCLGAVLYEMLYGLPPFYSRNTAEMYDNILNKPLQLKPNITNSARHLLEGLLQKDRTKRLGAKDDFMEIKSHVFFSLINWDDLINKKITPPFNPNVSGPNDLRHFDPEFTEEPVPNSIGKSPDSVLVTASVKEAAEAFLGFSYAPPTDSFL

[7] = target: Protein kinase C alpha type (Homo sapiens, UniProt P17252); test: Inhibition of PKCalpha by IMAP assay; how it was run: as §1
[8] = test system: MDA-MB-435; test: Antiproliferative activity against human MDA-MB-435 cells
[9] = AUC in athymic nude mouse at 10 mg/kg, iv; assay type: ADME, organism-based; design: dose 10 mg/kg, route intravenous; details: plasma
How it was run: (§2)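 Athymic nude mice received one dose, either iv 10 mg/kg in 2% DMA/10% PEG400/88% of 40% HPBCD in water, or po 50 mg/kg in 2% Klucel LF/0.1% Tween 80. Retro-orbital or terminal cardiac blood was drawn from 1 min (iv) or 5 min (po) to 24 h into EDTA. Plasma was analysed by LC-MS/MS. Composite parameters were obtained by non-compartmental analysis, with AUC extrapolated to infinity.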

[10] = Half life in athymic nude mouse at 10 mg/kg, iv; assay type: ADME, organism-based; design: dose 10 mg/kg, route intravenous; details: in vivo; how it was run: as §2
[11] = Tmax in athymic nude mouse at 50 mg/kg, po; assay type: ADME, organism-based; design: dose 50 mg/kg, route oral; details: in vivo
How it was run: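 Athymic nude mice, single oral dose 50 mg/kg in 2% Klucel LF, 0.1% Tween 80 in water, 0.2 mL. Retro-orbital or terminal cardiac blood at 5, 15, 30 min and 1, 2, 4, 8, 16, 24 h; EDTA plasma by LC-MS/MS. Composite parameters; Tmax read from mean concentration–time profile.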

[12] = AUC in athymic nude mouse at 50 mg/kg, po; assay type: ADME, organism-based; design: dose 50 mg/kg, route oral; details: plasma; how it was run: as §2
[13] = Half life in Wistar rat at 5 mg/kg, iv; assay type: ADME, organism-based; design: dose 5 mg/kg, route intravenous; details: in vivo
How it was run: (§3)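 Wistar rats received one dose, either iv 5 mg/kg via femoral arterial catheter (2% DMA/10% PEG400/88% of 40% HPBCD) or po 50 mg/kg (2% Klucel LF/0.1% Tween 80). Blood came from an implanted jugular catheter, up to 24 h (iv) or 48 h (po), into EDTA. Plasma LC-MS/MS; individual non-compartmental parameters were averaged.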

[14] = Volume of distribution at steady state in Wistar rat at 5 mg/kg, iv; assay type: ADME, organism-based; design: dose 5 mg/kg, route intravenous; details: in vivo, read-out: Vdss
How it was run: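 Single 5 mg/kg iv dose to Wistar rats via femoral arterial catheter, vehicle 2% DMA, 10% PEG400, 88% of 40% HPBCD in water, 2.5 mL/kg. Jugular blood at 1, 7, 15, 30 min and 1, 3, 6, 12, 24 h; plasma by LC-MS/MS. Vdss by non-compartmental analysis per animal, averaged.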

[15] = Clearance in Wistar rat at 5 mg/kg, iv; assay type: ADME, organism-based; design: dose 5 mg/kg, route intravenous; details: in vivo; how it was run: as §3
[16] = AUC in Wistar rat at 50 mg/kg, po; assay type: ADME, organism-based; design: dose 50 mg/kg, route oral; details: plasma; how it was run: as §3
[17] = Tmax in Wistar rat at 50 mg/kg, po; assay type: ADME, organism-based; design: dose 50 mg/kg, route oral; details: in vivo
How it was run: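 Wistar rats, single oral dose 50 mg/kg as suspension in 2% Klucel LF, 0.1% Tween 80 in water, 5 mL/kg. Jugular catheter blood at 5, 15, 30 min and 1, 3, 6, 12, 24, 48 h; EDTA plasma, LC-MS/MS. Tmax taken from concentration–time profiles; individual-animal parameters averaged.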

[18] = Oral bioavailability in Wistar rat at 50 mg/kg; assay type: ADME, organism-based; details: in vivo; how it was run: as §3
[19] = AUC in C57/BL6 mouse at 25 mg/kg, po bid for 5 days; assay type: ADME, organism-based; design: dose 25 mg/kg, route oral; details: plasma
How it was run: (§4)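 Female C57/BL6 mice were dosed orally twice daily for 5 days with a suspension in 2% Klucel LF/0.1% Tween 80 in water. Six mice per dose were split into two subgroups of three, each sampled at alternate time points. Retro-orbital blood was taken at 0, 1, 4 and 8 h post-dose into EDTA, and plasma was analysed by LC-MS/MS. Parameters come from mean concentrations; AUC0–8h by linear trapezoidal rule; Cmax and Tmax as observed.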

[20] = Cmax in C57/BL6 mouse at 25 mg/kg, po bid for 5 days; assay type: ADME, organism-based; design: dose 25 mg/kg, route oral; details: in vivo; how it was run: as §4
[21] = AUC in C57/BL6 mouse at 50 mg/kg, po bid for 5 days; assay type: ADME, organism-based; design: dose 50 mg/kg, route oral; details: plasma; how it was run: as §4
[22] = Cmax in C57/BL6 mouse at 50 mg/kg, po bid for 5 days; assay type: ADME, organism-based; design: dose 50 mg/kg, route oral; details: in vivo; how it was run: as §4
[23] = Tmax in C57/BL6 mouse at 50 mg/kg, po bid for 5 days; assay type: ADME, organism-based; design: dose 50 mg/kg, route oral; details: in vivo; how it was run: as §4
[24] = Tmax in C57/BL6 mouse at 100 mg/kg, po bid for 5 days; assay type: ADME, organism-based; design: dose 100 mg/kg, route oral; details: in vivo; how it was run: as §4
[25] = test system: Mus musculus; test: Dose normalized AUC in […] mouse at 100 mg/kg, po; assay type: ADME, organism-based; design: dose 100 mg/kg, route oral; details: in vivo
How it was run: (§5)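 A separate group of female mice received one 100 mg/kg oral dose. Median PK parameters were calculated for that cohort.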

[26] = Cmax in […] mouse at 100 mg/kg, po; assay type: ADME, organism-based; design: dose 100 mg/kg, route oral; details: in vivo; how it was run: as §5

Sequence of Vascular endothelial growth factor receptor 2 (P35968 whole entry, the tested form may be a part): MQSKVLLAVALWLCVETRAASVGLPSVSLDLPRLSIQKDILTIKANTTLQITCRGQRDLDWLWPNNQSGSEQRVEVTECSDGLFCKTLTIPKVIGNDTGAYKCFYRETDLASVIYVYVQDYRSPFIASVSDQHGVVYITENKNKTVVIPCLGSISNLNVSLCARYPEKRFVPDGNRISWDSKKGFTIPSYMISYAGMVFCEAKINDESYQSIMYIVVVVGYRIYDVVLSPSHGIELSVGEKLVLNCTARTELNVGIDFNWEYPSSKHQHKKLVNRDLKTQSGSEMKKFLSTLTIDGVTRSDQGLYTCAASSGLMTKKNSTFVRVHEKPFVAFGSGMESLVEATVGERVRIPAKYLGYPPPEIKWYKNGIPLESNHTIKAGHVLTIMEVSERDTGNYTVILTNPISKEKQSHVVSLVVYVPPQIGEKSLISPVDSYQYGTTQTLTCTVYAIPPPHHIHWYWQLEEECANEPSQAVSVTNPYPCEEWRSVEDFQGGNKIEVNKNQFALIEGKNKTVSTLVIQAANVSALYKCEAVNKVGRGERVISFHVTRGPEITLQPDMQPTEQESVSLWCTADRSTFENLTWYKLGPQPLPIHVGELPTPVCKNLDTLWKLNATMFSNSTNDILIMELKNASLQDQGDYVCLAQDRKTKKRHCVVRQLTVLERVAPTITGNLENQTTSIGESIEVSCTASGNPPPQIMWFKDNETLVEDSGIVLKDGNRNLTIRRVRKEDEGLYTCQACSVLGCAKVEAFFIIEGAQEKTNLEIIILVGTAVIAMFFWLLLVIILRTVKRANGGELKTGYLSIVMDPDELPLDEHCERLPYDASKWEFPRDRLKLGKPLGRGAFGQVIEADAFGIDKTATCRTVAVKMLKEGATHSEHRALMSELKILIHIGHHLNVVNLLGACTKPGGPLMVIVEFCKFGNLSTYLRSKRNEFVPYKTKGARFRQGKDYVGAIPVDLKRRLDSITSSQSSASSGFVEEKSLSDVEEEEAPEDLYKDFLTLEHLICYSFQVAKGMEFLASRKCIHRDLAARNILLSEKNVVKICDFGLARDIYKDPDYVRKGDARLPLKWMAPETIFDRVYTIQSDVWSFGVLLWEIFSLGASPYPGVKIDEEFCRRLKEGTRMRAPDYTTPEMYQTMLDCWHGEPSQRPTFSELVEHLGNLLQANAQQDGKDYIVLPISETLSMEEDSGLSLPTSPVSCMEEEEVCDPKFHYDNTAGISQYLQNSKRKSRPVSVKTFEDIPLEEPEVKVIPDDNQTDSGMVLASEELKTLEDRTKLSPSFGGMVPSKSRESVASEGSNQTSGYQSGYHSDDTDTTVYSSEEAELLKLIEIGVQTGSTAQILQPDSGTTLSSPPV
Sequence of Mitogen-activated protein kinase 1 (P28482 whole entry): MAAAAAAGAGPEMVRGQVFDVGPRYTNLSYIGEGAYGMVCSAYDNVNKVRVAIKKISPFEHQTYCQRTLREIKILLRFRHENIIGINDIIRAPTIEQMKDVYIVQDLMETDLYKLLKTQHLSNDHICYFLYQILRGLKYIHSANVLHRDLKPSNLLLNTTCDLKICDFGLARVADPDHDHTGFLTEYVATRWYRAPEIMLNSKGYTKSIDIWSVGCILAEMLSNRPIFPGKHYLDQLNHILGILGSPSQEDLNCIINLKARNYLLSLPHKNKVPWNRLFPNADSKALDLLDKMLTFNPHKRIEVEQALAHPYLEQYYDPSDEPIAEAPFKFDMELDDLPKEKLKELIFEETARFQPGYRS
Sequence of Tyrosine-protein kinase Fyn (P06241 whole entry): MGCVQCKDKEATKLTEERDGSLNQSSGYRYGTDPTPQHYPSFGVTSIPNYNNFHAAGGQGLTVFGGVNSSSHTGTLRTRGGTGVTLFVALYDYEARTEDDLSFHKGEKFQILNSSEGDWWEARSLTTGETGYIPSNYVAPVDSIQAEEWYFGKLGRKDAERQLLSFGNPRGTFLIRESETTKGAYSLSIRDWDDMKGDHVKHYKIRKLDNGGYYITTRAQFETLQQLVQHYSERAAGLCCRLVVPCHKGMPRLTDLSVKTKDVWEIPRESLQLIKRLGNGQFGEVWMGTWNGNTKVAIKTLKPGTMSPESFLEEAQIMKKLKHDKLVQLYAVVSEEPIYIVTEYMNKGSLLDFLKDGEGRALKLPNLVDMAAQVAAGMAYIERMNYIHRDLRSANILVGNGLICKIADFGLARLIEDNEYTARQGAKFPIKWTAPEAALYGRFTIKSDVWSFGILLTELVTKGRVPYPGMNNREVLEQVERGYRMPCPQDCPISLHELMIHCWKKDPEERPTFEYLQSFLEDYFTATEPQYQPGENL

- IC50 [1]: 44 nM
- IC50 [2]: 29 nM
- IC50 [3]: 33 nM
- IC50 [4]: 322 nM
- IC50 [5]: 3040 nM
- IC50 [6]: > 125000 nM
- IC50 [7]: > 125000 nM
- IC50 [8]: 4200 nM
- AUC [9]: 11100 ng·h/mL
- half-life [10]: 3 h
- Tmax [11]: 0.25 h
- AUC [12]: 51300 ng·h/mL
- half-life [13]: 6 h
- Vd [14]: 5.3 L/kg
- clearance [15]: 23.1 mL/min/kg
- AUC [16]: 26500 ng·h/mL
- Tmax [17]: 5.3 h
- bioavailability [18]: 65%
- AUC at 120 h [19]: 30000 ng·h/mL
- Cmax [20]: 12000 ng/mL
- AUC at 120 h [21]: 75500 ng·h/mL
- Cmax [22]: 28400 ng/mL
- Tmax [23]: 0.5 h
- Tmax [24]: 0.5 h
- AUC/dose [25]: 1458 ng·h/mL/mg/kg
- Cmax [26]: 37600 ng/mL
Compound: COc1ccc(N2Cc3cnc(Nc4ccccc4)nc3N([C@@H]3CC[C@@H](O)C3)C2=O)cc1 (racemic)
